Experimental data: paper PMC4398657 (Bioorganic & medicinal chemistry, 2015)
Marks after values point to notes of the source that are not given here. Each block holds one compound with its values, some of them ahead of it.

Key:
[1] = test system: wild-type E. coli (AB1157); test: Checkerboard assay: minimum potentiation concentration; assay type: cell-based, Escherichia coli; settings: potentiation of LVX and PIP, antibiotic not separated
[2] = test system: transmembrane proton gradient, E. coli NCM3722; test: LacY permease-dependent uptake and accumulation of [3H]-TMG; assay type: cell-based, Escherichia coli; settings: concentrations up to 20 µM
Summary of the method: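 Whole E. coli cells take up [methyl-³H] β-D-thiogalactopyranoside through the LacY permease, and accumulation depends on proton motive force. The tracer stock was 1 mCi/ml at a specific activity of 7 Ci/mmol. Accumulated radiolabel was measured in the presence of test compound to estimate disruption of the transmembrane proton gradient.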

[3] = test system: outer membrane of E. coli strain deficient in AcrAB (HN1159); test: Nitrocefin influx; assay type: cell-based, Escherichia coli
[4] = test system: AcrB (AcrAB-TolC in E. coli); test: Cell-based assay of kinetic parameters; design: species or system Escherichia coli; settings: manuscript in preparation
[5] = Murine liver microsome stability; assay type: in vitro ADME, mouse; settings: % remaining after 60 min at 37 °C in the presence of NADPH; 25 µM compound
Summary of the method: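 Pooled mouse liver microsomes (0.5 mg/mL final) with test compound at 25 µM final, in 100 mM potassium phosphate pH 7.4 and 3 mM MgCl₂, with or without 2 mM NADPH (no-NADPH as control); 1 h at 37 °C; stopped with an equal volume of acetonitrile with 0.1% TFA. Value is the compound peak-area ratio of +NADPH to no-NADPH.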

[6] = test system: wild-type E. coli (AB1157); settings: antibacterial activity of the EPI alone; cited from earlier work

SMILES: CC1(C)Cc2c(C#N)c(SCC(=O)c3ccccc3)nc(N3CCOCC3)c2CO1 [Compound 12c]
EPI potency / MPC4 in words [1]: inactive

SMILES: CC1(C)Cc2c(C#N)c(SCC(O)c3ccccc3)nc(N3CCOCC3)c2CO1 (stereo not drawn) [Compound 12d, 6-(2-hydroxy-2-phenylethylthio)-5-cyano-3,3-dimethyl-8-morpholino-3,4-dihydro-1H-pyrano[3,4-c]pyridine]
EPI potency / MPC4 in words [1]: inactive

SMILES: CC1(C)Cc2c(C#N)c(SCCC#N)nc(N3CCOCC3)c2CO1 [Compound 20a]
EPI potency / MPC4 in words [1]: inactive

SMILES: COc1cccc(CCSc2nc(N3CCOCC3)c3c(c2C#N)CC(C)(C)OC3)c1 [Compound 20f]
inhibition of uptake and accumulation of 3H-TMG [2]: none of the analogs significantly inhibited uptake and accumulation
rate of nitrocefin influx [3]: none of the compounds increased the rate of nitrocefin influx

SMILES: COCCN1CCN(c2nc(SCCc3ccc(OC)cc3)c(C#N)c3c2COC(C)(C)C3)CC1 [Compound 21f]
inhibition of uptake and accumulation of 3H-TMG [2]: none of the analogs significantly inhibited uptake and accumulation

SMILES: COCCN1CCN(c2nc(SCCc3ccc(OC)c(OC)c3)c(C#N)c3c2COC(C)(C)C3)CC1 [Compound 21g]
inhibition of uptake and accumulation of 3H-TMG [2]: none of the analogs significantly inhibited uptake and accumulation

SMILES: CC(=O)Nc1ccc(CCSc2nc(N3CC(C)OC(C)C3)c3c(c2C#N)CC(C)(C)OC3)cc1 (stereo not drawn) [Compound 22f, 6-(4-acetamidophenethylthio)-5-cyano-3,3-dimethyl-8-(2,6-dimethyl-4-morpholino)-3,4-dihydro-1H-pyrano[3,4-c]pyridine]
potency against AcrB relative to MBX2319 [4]: at least 20 fold
MLMS [5]: 0 ^* %

MLMS [5]: 0 ^* %
SMILES: CC1CN(c2nc(SCCc3ccc(NC(=O)C(F)(F)F)cc3)c(C#N)c3c2COC(C)(C)C3)CC(C)O1 (stereo not drawn) [Compound 22g, 6-[4-(2,2,2-trifluoroacetamido)phenethylthio]-5-cyano-8-(2,6-dimethylmorpholino)-3,3-dimethyl-3,4-dihydro-1H-pyrano[3,4-c]pyridine]

SMILES: C=CC(=O)Nc1ccc(CCSc2nc(N3CC(C)OC(C)C3)c3c(c2C#N)CC(C)(C)OC3)cc1 (stereo not drawn) [Compound 22i, 6-(4-acrylamidophenethylthio)-5-cyano-3,3-dimethyl-8-(2,6-dimethyl-4-morpholino)-3,4-dihydro-1H-pyrano[3,4-c]pyridine]
inhibition of uptake and accumulation of 3H-TMG [2]: none of the analogs significantly inhibited uptake and accumulation
EPI potency / MPC4 in words [1]: submicromolar

SMILES: CC1CN(c2nc(SCCc3ccc(NC(=N)N)cc3)c(C#N)c3c2COC(C)(C)C3)CC(C)O1 (stereo not drawn) [Compound 22k, 6-(4-guanidinophenethylthio)-5-cyano-3,3-dimethyl-8-(2,6-dimethyl-4-morpholino)-3,4-dihydro-1H-pyrano[3,4-c]pyridine]
inhibition of uptake and accumulation of 3H-TMG [2]: none of the analogs significantly inhibited uptake and accumulation
EPI potency / MPC4 in words [1]: submicromolar

SMILES: CC1(C)Cc2c(C#N)c(SCCc3ccccc3)nc(N3CCOCC3)c2CO1 [MBX2319, 3,3-dimethyl-5-cyano-8-morpholino-6-(phenethylthio)-3,4-dihydro-1H-pyrano[3,4-c]pyridine]
MIC [6]: ≥ 100 µM
